Published values collected from several papers.
Lines come from different studies, so protocols differ.
Target: Receptor tyrosine-protein kinase erbB-2 (ERBB2, Homo sapiens, UniProt P04626)

C#Cc1n[nH]c2c(-c3cn([C@@H](C)c4ccccn4)c(=O)[nH]c3=O)cc(F)cc12  inhibition (enzyme activity; inhibitor; 0.1 µM): -0.7%
O=c1[nH]c2ccccc2n1C1CCN(Cc2ccc(-c3[nH]c4cc5ncnc5cc4nc3-c3ccccc3)cc2)CC1  remaining signal (cell-free assay; 0.5 µM): 88.9%
c1ccc(C(NCCNC(c2ccccc2)c2ccccc2)c2ccccc2)cc1  inhibition (enzyme activity; inhibitor; 10 µM): -7%
N#CC1(c2ccccn2)CCN(Cc2cc(C(=O)O)c(=O)n3ccccc23)CC1  remaining binding (cell-free assay; competition with immobilised ligand; 1 µM): 96%
Cn1cc(-c2cc(F)cc(N3CCn4c(cc5c4CCCC5)C3=O)c2CO)cc(Nc2ccc(N3CCN(C4COC4)CC3)cn2)c1=O  inhibition (enzyme activity; inhibitor; 0.1 µM): 7%
COc1cc(Nc2ncc(F)c(Nc3ccc4c(n3)NC(=O)C(C)(C)O4)n2)cc(OC)c1OC  inhibition (binding; competition with immobilised ligand; 10 µM): 70%
Cn1cc(-c2cccc(N3CCc4c(sc5c4CC(C)(C)C5)C3=O)c2CO)cc(Nc2ccncn2)c1=O  inhibition (enzyme activity; inhibitor; 1 µM): 54%
Nc1ncc(-c2nc(N3CCOCC3)nc(N3CCOCC3)n2)c(C(F)F)n1  remaining binding (binding; competition with immobilised ligand; 10 µM): 65%
Cc1nn(C)cc1-c1nc2c(N3CCN(Cc4ccc(Cl)cc4)CC3)c(Cl)cnc2[nH]1  remaining binding (binding; competition with immobilised ligand; 1 µM): 70%
Cn1cncc1[C@@](O)(COc1ccc(C#N)cc1-c1ccc(OC(F)(F)F)cc1)c1ccc(C#N)cc1  remaining binding (cell-free assay; competition with immobilised ligand; 1 µM): 94%
CC(C)(C)c1cc(C=C(C#N)C#N)cc(Br)c1O  remaining activity (enzyme activity; inhibitor; 0.5 µM): 95.7%
C[C@H](C(=O)N[C@H]1COc2ccccc2[C@@H]1S(C)(=O)=O)c1ccc(F)cc1  inhibition (enzyme activity; inhibitor; 10 µM): 0%
C#Cc1n[nH]c2c(-c3cn([C@@H](C)c4ccccc4)c(=O)[nH]c3=O)cc(F)cc12  inhibition (enzyme activity; inhibitor; 0.1 µM): -8.5%
COc1ncccc1-c1cnn2ccc(N3CCN(C(=O)OC(C)C)CC3)nc12  remaining binding (binding; competition with immobilised ligand; 1 µM): 92%
